These results are taken from ChEMBL document CHEMBL1125593, “Synthesis and biological evaluation of substituted benzenesulfonamides as novel potent membrane-bound phospholipase A2 inhibitors” (1991).

A word on the IC30: it is the point of the concentration-response curve where the effect stands at 30%. Read a low IC30 as an effect from little substance. In general, inhibition refers to the drop in the measured response relative to a control, in per cent. Low readings indicate a response near the control, high ones a response far below the control.

SMILES strings stand for the structures.

Assay [1] has as its system membrane-bound phospholipase A2 (Oryctolagus cuniculus). Put plainly: Tested in vitro for inhibition of phospholipase A2 (PLA2) in rabbit heart membranes.
Assay [2] has as its system Rattus norvegicus. The assay is described as follows: Compound was tested for the % inhibition rate of infarct size (myoglobin depleted area) on sc administration 15 min prior to the ligation at a dose of 75.0 mg/kg. Conditions: route subcutaneous. In kind it is functional. In a few lines:
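Sprague-Dawley rats (180–260 g) were anesthetized with diethyl ether and the left main coronary artery was ligated 1–2 mm from its origin for 3 h. Compound was given sc 15 min before ligation, and rats dying within 3 h were excluded. Infarct size was scored as the myoglobin-depleted area by immunohistochemistry and image analysis, with inhibition taken versus untreated animals, mean ± SEM.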

Assay [3] deals with Rattus norvegicus. The assay is described as follows: Compound was tested for the % inhibition rate of infarct size (myoglobin depleted area) on iv administration 15 min prior to the ligation at a dose of 0.3 mg/kg. In kind it is functional.
For assay [4], the system named is Rattus norvegicus. The assay is described as follows: Compound was tested for the % inhibition rate of infarct size (myoglobin depleted area) on iv administration 15 min prior to the ligation at a dose of 1.0 mg/kg. The format is functional.
For assay [5], the system named is Rattus norvegicus. The assay is described as follows: Compound was tested for the % inhibition rate of infarct size (myoglobin depleted area) on iv administration 15 min prior to the ligation at a dose of 0.1 mg/kg. In kind it is functional.
Assay [6] has as its system membrane-bound phospholipase A2 (Oryctolagus cuniculus). The assay is described as follows: Compound was tested for the percent inhibition of phospholipase A2 (PLA2) in rabbit heart membranes at a concentration of 100 uM.
Assay [7] has as its system Rattus norvegicus. The assay is described as follows: Compound was tested for the % inhibition rate of infarct size (myoglobin depleted area) on iv administration 15 min prior to the ligation at a dose of 1 mg/kg. The format is functional.
The subject of assay [8] is Rattus norvegicus. Put plainly: Compound was tested for the % inhibition rate of infarct size (myoglobin depleted area) on iv administration 15 min prior to the ligation at a dose of 10 mg/kg. The format is functional.

On to `CN(C(=O)/C=C/c1ccc(S(C)(=O)=O)cc1)c1ccc(S(=O)(=O)N2CCCN(CCc3ccccc3)CC2)cc1`, for which the 30% effect level in assay [1] (IC30) was put at 25 nM.
In the case of `CN(C(=O)/C=C/c1ccc(O)c(O)c1)c1ccc(S(=O)(=O)NC2CCCCCC2)cc1`, the 30% effect concentration (IC30) in assay [1] turned out to be 1750 nM.
In turn, `CCN(CC)CCCC(C)Nc1c2ccc(Cl)cc2nc2ccc(OC)cc12` (stereo not drawn) [QUINACRINE] yielded an Inhibition rate in the assay with Rattus norvegicus [2] of 37.4%.
Consider `CN(C(=O)/C=C/c1ccc(O)c(O)c1)c1ccc(S(=O)(=O)NC2CCCCC2)cc1`, for which the IC30 in assay [1] was determined as 1450 nM.
As to `CN(C(=O)/C=C/c1ccc(S(C)(=O)=O)cc1)c1ccc(S(=O)(=O)NC2CCN(CCc3ccccc3)CC2)cc1`, the results for the Inhibition rate in the assay on Rattus norvegicus [3], in the assay with Rattus norvegicus [4] and with Rattus norvegicus [5] were 18.7%, 22.5% and 7%, respectively. In assay [1], this compound came in with a concentration for an effect of 30% (IC30) of 9 nM.
The compound `CN(C(=O)/C=C/c1ccc(O)c(O)c1)c1ccc(S(=O)(=O)NC2CCc3ccccc3C2)cc1` (stereo not drawn) came in with a concentration for an effect of 30% (IC30) in assay [1] of 5070 nM. In other words, the single-digit micromolar range.
Still for that read-out and setting: the result for `CN(C(=O)/C=C/c1ccc(C#N)cc1)c1ccc(S(=O)(=O)NC2CCCCCC2)cc1` reads 200 nM; that for `CN(C(=O)/C=C/c1ccc(S(C)(=O)=O)cc1)c1ccc(S(=O)(=O)N2CCCN(Cc3ccccc3)CC2)cc1`, 64 nM; that for `CN(C(=O)/C=C/c1ccc([N+](=O)[O-])cc1)c1ccc(S(=O)(=O)NC2CCCCCC2)cc1`, 190 nM.
In turn, `NS(=O)(=O)c1ccc(NC(=O)/C=C/c2ccc(O)c(O)c2)cc1` yielded an IC30 in assay [1] of 25000 nM.
`COc1ccc(CCN(C)CCCC(C#N)(c2ccc(OC)c(OC)c2)C(C)C)cc1OC` (stereo not drawn): the Inhibition rate with Rattus norvegicus [3] worked out at 0.1%; with Rattus norvegicus [4], 19.2%; with Rattus norvegicus [5], 0.7%.
Compound `COC(=O)c1sccc1NC(=O)/C=C/c1ccc(O)c(O)c1` yielded an inhibition in assay [6] of 31.6%.
In assay [1], `CN1CCC(NS(=O)(=O)c2ccc(N(C)C(=O)/C=C/c3ccc(S(C)(=O)=O)cc3)cc2)CC1` registered an IC30 of 1000 nM.
`CN(C(=O)/C=C/c1ccc(O)c(O)c1)c1ccc(S(=O)(=O)NC2Cc3ccccc3C2)cc1` yielded an IC30 in assay [1] of 4640 nM. Against the preceding compound, the IC30 is about 4.6-fold higher.
Same read-out and setting: the result for `CC(C)NS(=O)(=O)c1ccc(N(C)C(=O)/C=C/c2ccc(O)c(O)c2)cc1` reads 30000 nM.
In turn, `CN(C(=O)/C=C/c1ccc(S(C)(=O)=O)cc1)c1ccc(S(=O)(=O)N2CCN(Cc3ccccc3)CC2)cc1` yielded an IC30 in assay [1] of 220 nM. Compared with the last compound, the IC30 is about 140-fold lower.
Consider `Cc1cccc(CCN(C)S(=O)(=O)c2ccc(N(C)C(=O)/C=C/c3ccc(S(C)(=O)=O)cc3)cc2)n1`, for which, in assay [1], the 30% effect level (IC30) was put at 65 nM.
In turn, `CN(C(=O)/C=C/c1ccc(O)c(O)c1)c1ccc(S(=O)(=O)NC2CCCC2)cc1` came in with an IC30 in assay [1] of 5430 nM. Compared with the last compound, the IC30 is about 84-fold higher.
Still for that read-out and setting: the result for `CC(C)CN1CCC(NS(=O)(=O)c2ccc(N(C)C(=O)/C=C/c3ccc(S(C)(=O)=O)cc3)cc2)CC1` reads 51 nM.
Same read-out and setting: the result for `CN(C(=O)/C=C/c1ccc(O)c(O)c1)c1ccc(S(N)(=O)=O)cc1` reads 13300 nM.
Same read-out and setting: the result for `CN(C(=O)/C=C/c1ccc(S(C)(=O)=O)cc1)c1ccc(S(=O)(=O)NCCc2ccccn2)cc1` reads 210 nM; that for `CN(C(=O)/C=C/c1ccc(S(C)(=O)=O)cc1)c1ccc(S(=O)(=O)NC2CCCCCC2)cc1`, 16 nM.
For the compound `CNS(=O)(=O)c1ccc(N(C)C(=O)/C=C/c2ccc(O)c(O)c2)cc1`, the 30% effect level in assay [1] (IC30) was put at 44000 nM.
As to `CN(C(=O)/C=C/c1ccc(O)c(O)c1)c1ccc(S(=O)(=O)NC2CCc3ccccc32)cc1` (stereo not drawn), the 30% effect level in assay [1] (IC30) was put at 6100 nM.
As for `CN(C(=O)/C=C/c1ccc(O)c(F)c1)c1ccc(S(=O)(=O)NC2CCCCCC2)cc1`, the IC30 in assay [1] was 5330 nM. This IC30 and that of the compound before are within 1.5-fold of each other.
`CN(C(=O)/C=C/c1ccc(S(C)(=O)=O)cc1)c1ccc(S(=O)(=O)NCc2ccccn2)cc1` returned an IC30 in assay [1] of 260 nM.
Still for that read-out and setting: the value for `CN(C(=O)/C=C/c1ccc(-n2ccnc2)cc1)c1ccc(S(=O)(=O)NC2CCCCCC2)cc1` was 450 nM; that for `CN(C(=O)/C=C/c1ccc(S(C)(=O)=O)cc1)c1ccc(S(=O)(=O)NC2CCCCN(Cc3ccccc3)C2)cc1` (stereo not drawn) was 25 nM.
Take `Cc1cccc(CCNS(=O)(=O)c2ccc(N(C)C(=O)/C=C/c3ccc(S(C)(=O)=O)cc3)cc2)n1`: the figures for the Inhibition rate in the assay on Rattus norvegicus [7] and in the assay on Rattus norvegicus [8] were 5.6% and 21.9%, respectively. Further, in assay [1], the IC30 amounted to 66 nM.
As for `CN(C(=O)/C=C/c1ccc(S(C)(=O)=O)cc1)c1ccc(S(=O)(=O)NC2CCN(Cc3ccccc3)CC2)cc1`, the Inhibition rate came out at 20.9% in the assay with Rattus norvegicus [3], 22.1% with Rattus norvegicus [4] and 1.6% in the assay on Rattus norvegicus [5]. The IC30 in assay [1] was 28 nM.
As for `CN(C(=O)/C=C/c1ccc(O)cc1)c1ccc(S(=O)(=O)NC2CCCCCC2)cc1`, the IC30 in assay [1] was determined as 1240 nM.
Regarding `CN(C(=O)/C=C/c1ccc(S(C)(=O)=O)cc1)c1ccc(S(=O)(=O)N2CCN(CCc3ccccc3)CC2)cc1`, in assay [1], it took 63 nM to reach the 30% level (IC30).
In assay [1], `CN(C(=O)/C=C/c1ccc(S(C)(=O)=O)cc1)c1ccc(S(=O)(=O)NC2CCCCN(Cc3ccccn3)C2)cc1` (stereo not drawn) returned an IC30 of 49 nM. This IC30 and that of the compound before are within 1.5-fold of each other.
